Reference: ChEMBL document CHEMBL4024790 (J Med Chem, 2018)
Active and inactive are the calls of the source. No cut-off for these calls is given here.

Legend:
[1] = Ratio of unbound brain concentration to unbound plasma concentration in po dosed Cynomolgus monkey; assay type: ADME, organism-based, Macaca fascicularis; details: brain and plasma, read-out: K(p,uu,brain)
Cytochrome P450 3A = Cytochrome P450 3A (Homo sapiens, UniProt P08684+P20815+Q9HB55+P24462); experiment: Inhibition of recombinant human CYP3A; assay type: ADME; details: recombinant enzyme
Canis familiaris = experiment: Toxicity in dog up to 30 mg/kg, po administered as single dose by microscopic method; assay type: organism-based, Canis lupus familiaris; details: in vivo
Rattus norvegicus [2] = experiment: Toxicity in rat assessed as effect on vasculature at 5 to 250 mg/kg/day, po up to 15 days by microscopic method; assay type: organism-based; details: in vivo, 360 h
Cytochrome P450 2B6 = molecular target: T1, Cytochrome P450 2B6 (Homo sapiens, UniProt P20813); experiment: Inhibition of recombinant human CYP2B6; assay type: ADME; details: recombinant enzyme
T1 sequence (P20813 whole entry): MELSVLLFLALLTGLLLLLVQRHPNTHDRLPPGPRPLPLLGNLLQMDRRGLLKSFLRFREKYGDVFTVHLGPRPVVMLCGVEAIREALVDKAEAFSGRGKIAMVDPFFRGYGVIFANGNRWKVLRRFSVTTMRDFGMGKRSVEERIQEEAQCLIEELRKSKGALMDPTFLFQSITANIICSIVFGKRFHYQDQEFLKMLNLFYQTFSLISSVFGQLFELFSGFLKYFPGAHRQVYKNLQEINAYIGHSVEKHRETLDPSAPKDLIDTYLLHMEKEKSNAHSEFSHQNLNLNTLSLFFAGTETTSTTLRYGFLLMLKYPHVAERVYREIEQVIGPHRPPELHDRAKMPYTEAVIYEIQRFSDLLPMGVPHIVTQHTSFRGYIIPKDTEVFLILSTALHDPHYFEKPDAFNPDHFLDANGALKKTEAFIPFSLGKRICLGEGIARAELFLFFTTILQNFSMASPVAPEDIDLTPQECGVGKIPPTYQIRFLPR

[3] = Ratio of unbound brain concentration to unbound plasma concentration in sc dosed CD-1 mouse; assay type: ADME, organism-based; details: brain and plasma, read-out: K(p,uu,brain)
Method in brief: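 Compound given sc to mice, iv and/or sc to rats, po to dogs and sc to monkeys; sc doses as a solution in 20% SBE-BCD + 2 molar equiv 1N HCl. Plasma, whole brain and CSF taken at matched times from 2 min to 24 h and quantified by LC-MS/MS. Fraction unbound in plasma and brain homogenate (diluted 4-fold, dilution factor 5 applied) by 6 h equilibrium dialysis against phosphate buffer at 37°C.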

Aldehyde oxidase = molecular target: T2, Aldehyde oxidase (Homo sapiens, UniProt Q06278); experiment: Drug metabolism assessed as aldehyde oxidase (unknown origin)-mediated metabolite formation; assay type: ADME
T2 sequence (Q06278 whole entry): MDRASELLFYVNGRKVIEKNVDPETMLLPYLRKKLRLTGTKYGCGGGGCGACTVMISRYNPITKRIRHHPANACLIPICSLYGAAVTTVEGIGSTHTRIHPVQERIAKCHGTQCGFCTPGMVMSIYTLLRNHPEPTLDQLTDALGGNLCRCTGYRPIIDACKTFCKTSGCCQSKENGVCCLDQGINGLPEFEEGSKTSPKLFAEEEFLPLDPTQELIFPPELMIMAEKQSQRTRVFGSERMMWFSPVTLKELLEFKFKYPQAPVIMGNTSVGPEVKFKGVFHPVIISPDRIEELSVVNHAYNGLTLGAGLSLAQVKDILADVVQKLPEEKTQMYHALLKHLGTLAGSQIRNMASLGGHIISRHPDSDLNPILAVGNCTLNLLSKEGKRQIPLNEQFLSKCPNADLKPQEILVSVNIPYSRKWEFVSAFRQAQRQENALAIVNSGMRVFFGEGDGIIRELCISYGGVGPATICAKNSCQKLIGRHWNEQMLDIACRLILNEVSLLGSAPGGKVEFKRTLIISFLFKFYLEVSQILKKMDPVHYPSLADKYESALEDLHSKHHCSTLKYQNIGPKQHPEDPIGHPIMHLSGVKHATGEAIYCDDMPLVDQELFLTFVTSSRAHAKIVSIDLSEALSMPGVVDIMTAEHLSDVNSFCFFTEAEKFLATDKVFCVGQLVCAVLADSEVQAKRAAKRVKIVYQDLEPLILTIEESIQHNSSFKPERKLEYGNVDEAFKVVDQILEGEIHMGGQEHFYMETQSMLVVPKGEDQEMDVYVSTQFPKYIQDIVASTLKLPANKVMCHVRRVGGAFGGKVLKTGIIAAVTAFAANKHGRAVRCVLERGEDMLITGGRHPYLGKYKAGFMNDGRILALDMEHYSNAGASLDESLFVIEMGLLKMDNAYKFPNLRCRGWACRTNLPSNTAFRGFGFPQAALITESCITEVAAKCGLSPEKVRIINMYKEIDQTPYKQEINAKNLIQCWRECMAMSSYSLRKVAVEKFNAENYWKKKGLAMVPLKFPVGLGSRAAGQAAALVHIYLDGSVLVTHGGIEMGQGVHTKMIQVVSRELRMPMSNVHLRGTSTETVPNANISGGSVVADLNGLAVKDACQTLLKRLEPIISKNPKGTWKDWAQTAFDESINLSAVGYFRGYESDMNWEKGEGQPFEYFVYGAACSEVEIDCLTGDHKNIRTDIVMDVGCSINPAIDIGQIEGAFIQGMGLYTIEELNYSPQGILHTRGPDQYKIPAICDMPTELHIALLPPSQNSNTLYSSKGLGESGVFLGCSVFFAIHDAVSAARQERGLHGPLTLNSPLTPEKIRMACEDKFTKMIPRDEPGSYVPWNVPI

Mus musculus [4] = species: Mus musculus; experiment: Increase in cGMP level in CD-1 mouse brain striatum assessed as unbound brain concentration required to show the effect by immunoassay; assay type: functional
Method in brief: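 CD-1 mice given compound; brains fixed by focused microwave irradiation, and cortex, striatum and hippocampus dissected and homogenized in 0.5 N HCl, then centrifuged. cGMP in the supernatant measured by enzyme immunoassay. Unbound brain concentration taken from satellite animals. Dose-response and time-course data combined, and a linear Cbu–cGMP model fitted. The Cbu E50 is the projected Cbu giving a 50% rise in cGMP. Statistics by one-way ANOVA with Fisher's PLSD, p<0.05.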

Rattus norvegicus [5] = experiment: Effect on habituated locomotor activity in Long Evans rat at 0.32 to 3.2 mg/kg, sc; assay type: ADME, organism-based; details: in vivo
Method in brief: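 Rats dosed SC at 0.32, 1.0 and 3.2 mg/kg; conditioned avoidance responding also run in combination with risperidone 0.032 mg/kg.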

Rattus norvegicus [6] = experiment: Reversal of ketamine-induced working memory deficit in Long Evans rat at 0.032 to 0.32 mg/kg, sc by radial arm maze assay
Mus musculus [7] = species: Mus musculus; experiment: Effect on cAMP level in CD-1 mouse brain cortex by immunoassay; assay type: functional
Method in brief: (§1)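 CD-1 mice dosed SC (solution in 20% SBE-β-CD with 2 molar equivalents 1N HCl, 1 mL/kg); euthanized by focused microwave irradiation of brain; cortex, striatum, hippocampus homogenized in 0.5 N HCl, centrifuged; cyclic nucleotides in supernatant by enzyme immunoassay. Unbound brain exposure from satellite animals; dose-response and time-course data combined with linear model; one-way ANOVA with Fisher's PLSD.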

Mus musculus [8] = species: Mus musculus; experiment: Effect on cAMP level in CD-1 mouse brain hippocampus by immunoassay; assay type: functional; method in brief: as §1

Kp uu [1]: 0.6 | inhibition (INH) (Cytochrome P450 3A): Not Active | inhibition (INH) (Cytochrome P450 2B6): Not Active | Kp uu [3]: 0.51 | Drug metabolism (Aldehyde oxidase): Metabolite_Notdetected
SMILES: Cc1nc(-c2cnn(C)c2-c2ccc(C(F)(F)F)cn2)c2c(N3CCC3)ncnn12 [PF-05180999]
Activity (Canis familiaris): Non-Toxic | Activity (Rattus norvegicus [2]): Non-Toxic | fEC50 (Mus musculus [4]): 98 nM | Activity (Rattus norvegicus [5]): Non-Toxic | Activity (Rattus norvegicus [6]): Active | Activity (Mus musculus [7]): inactive | Activity (Mus musculus [8]): inactive
